This is an account of results in ChEMBL document CHEMBL1132269, “Self-immolative anthracycline prodrugs for suicide gene therapy” (J Med Chem, 1999).

Data set [1] can be described thus: Half life period in the absence of CPG2 (carboxypeptidase) enzyme. The format is ADME. A digest of the protocol: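 Prodrug at 100 μM in phosphate-buffered saline (pH 7.4), 37 °C, without enzyme; samples injected at timed intervals on reverse-phase HPLC, isocratic methanol/water/10 mM NaH2PO4 (pH 5.0), detection at 500 nm. Chemical half-life from slope of semilog plot.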

For data set [2], the system named is CPG2 (carboxypeptidase). The experiment in a line: Half life period in the presence of CPG2 (carboxypeptidase) enzyme. The format is ADME. A digest of the protocol: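 Prodrug at 100 μM in phosphate-buffered saline (pH 7.4), 37 °C, with 50 mU CPG2; timed samples analysed by reverse-phase HPLC, absorbance 500 nm. Plots linear on linear axes, so apparent half-life taken as time for concentration to fall to half its starting value.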

In data set [3] the test system is MDA-MB-361. As to the kind of experiment: The compound was tested for intracellular cytotoxicity against MDA MB 361(mammary carcinoma cell line) expressing LacZ (beta-galactosidase). The format is functional, cell-based. The conditions noted are these: Homo sapiens. The method, boiled down: (§1)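 MDA MB 361 breast carcinoma cells stably expressing surface-tethered CPG2 (stCPG2(Q)3), intracellular CPG2 (CPG2*) or control beta-galactosidase (LacZ). Compounds dissolved in DMSO at 10 mM (stock) just before treatment. After exposure, cells harvested and reseeded in quadruplicate at ~2 × 10^3 cells/well. Cells fixed and stained with sulforhodamine-B once control plates reached confluence, absorbance read at 590 nm. Growth expressed as % of control, IC50 interpolated.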

Data set [4] relates to MDA-MB-361. As to the kind of experiment: The compound was tested for intracellular cytotoxicity against MDA MB 361(mammary carcinoma cell line) in the presence of CPG2 prodrug. It is filed as functional, cell-based. The conditions noted are these: Homo sapiens. A digest of the protocol: (§2)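 Cytotoxicity differential: ratio of a prodrug's IC50 in MDA MB 361 cells expressing stCPG2(Q)3 or CPG2* to its IC50 in LacZ control cells. IC50 values come from a sulforhodamine-B growth assay (cells reseeded in quadruplicate after treatment, stained at control confluence, A590, % control growth, interpolation). Prodrug:drug ratio taken in LacZ cells.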

Data set [5] is described as follows: Ratio of the intracellular cytotoxicities against MDA MB 361(mammary carcinoma cell line) expressing LacZ (beta-galactosidase). between prodrug and drug. It is filed as functional. A digest of the protocol:
(§3)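 MDA MB 361 cells stably expressing surface-tethered CPG2 (stCPG2(Q)3) or β-galactosidase control (LacZ) treated with compound (10 mM DMSO stock made fresh), then reseeded in quadruplicate at ~2 × 10^3 cells/well; fixed and sulforhodamine-B stained when controls confluent, A590. IC50 interpolated from % control growth; ratio = LacZ vs stCPG2(Q)3 IC50 or prodrug vs drug IC50 in LacZ cells.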

Data set [6] relates to MDA-MB-361. As to the kind of experiment: The compound was tested for extracellular cytotoxicity against MDA MB 361(mammary carcinoma cell line) in the presence of stCPG2 prodrug. The format is functional, cell-based. The conditions noted are these: Homo sapiens. A digest of the protocol: as §2
Data set [7] can be described thus: Ratio of the extracellular cytotoxicities against MDA MB 361(mammary carcinoma cell line) expressing LacZ and carboxypeptidase stCPG2 of the prodrug. The format is functional. The method, boiled down: as §3
For data set [8], the system named is MDA-MB-361. As to the kind of experiment: The compound was tested for extracellular cytotoxicity against MDA MB 361(mammary carcinoma cell line) expressing carboxypeptidase stCPG2. It is filed as functional, cell-based. The following applies: Homo sapiens. The method, boiled down:
as §1

The test system of data set [9] is MDA-MB-361. The experiment in a line: The compound was tested for intracellular cytotoxicity against MDA MB 361(mammary carcinoma cell line) expressing carboxypeptidase G2(CPG2). The format is functional, cell-based. The conditions noted are these: Homo sapiens. The method, boiled down: as §1

Where “and” joins values, the source holds several entries; their conditions need not be identical. Identical values can stand only once.

As usually defined, the half-life is the time needed for the level to fall by half in the phase considered. As usually defined, the IC50 is the concentration needed to halve the response being measured.

`COc1cccc2c1C(=O)c1c(O)c3c(c(O)c1C2=O)C[C@@](O)(C(C)=O)C[C@@H]3OC1CC(NC(=O)OCc2ccc(NC(=O)NC(CCC(=O)O)C(=O)O)cc2)C(O)C(C)O1` (stereo partly drawn): the half-life was 19.8 h in data set [1] and 0.645 h in data set [2]. Further, the IC50 in data set [3] came to 112 nM; in data set [4], 123 nM; in data set [6], 29 nM. In addition, in data set [5], the Ratio was determined as 6.6.
For `COc1cccc2c1C(=O)c1c(O)c3c(c(O)c1C2=O)C[C@@](O)(C(=O)CO)C[C@@H]3OC1CC(NC(=O)OCc2ccc(NC(=O)NC(CCC(=O)O)C(=O)O)cc2)C(O)C(C)O1` (stereo partly drawn), the half-life in [1] was determined as 15.8 h; in data set [2] it was 0.7 h. Further, the IC50 in data set [3] is 256 nM; in data set [4], 47 nM; in data set [6], 24 nM. For the same molecule, the Ratio in data set [5] was 21.3; in [7], 5.4 and 10.7.
`COc1cccc2c1C(=O)c1c(O)c3c(c(O)c1C2=O)C[C@@](O)(C(=O)CO)C[C@@H]3OC1CC(NC(=O)OCc2ccc(OC(=O)NC(CCC(=O)O)C(=O)O)cc2)C(O)C(C)O1` (stereo partly drawn): the half-life in data set [1] turned out to be 28.4 h; in data set [2], 4.46 h. For the same molecule, the IC50 in data set [3] amounted to 279 nM; in data set [4], 204 nM; in data set [6] it was 92 nM. In addition, the Ratio was 23.3 in [5]; 1.4 and 3 in data set [7].
With `COc1cccc2c1C(=O)c1c(O)c3c(c(O)c1C2=O)C[C@@](O)(C(C)=O)C[C@@H]3OC1CC(NC(=O)OCc2ccc(OC(=O)NC(CCC(=O)O)C(=O)O)cc2)C(O)C(C)O1` (stereo partly drawn), the half-life amounted to 24.7 h in data set [1] and 2.21 h in [2]. For the same molecule, the IC50 in data set [3] came out at 115 nM; in data set [4], 405 nM; in [6] it was 177 nM. Further, the Ratio was 6.8 in data set [5]; 0.3 and 0.7 in data set [7].
For `COc1cccc2c1C(=O)c1c(O)c3c(c(O)c1C2=O)C[C@@](O)(C(C)=O)C[C@@H]3O[C@H]1C[C@H](N)[C@H](O)[C@H](C)O1` [DAUNORUBICIN], the IC50 in [3] was 17 nM; in data set [4], 36 nM; in data set [6], 21 nM.
For `COc1cccc2c1C(=O)c1c(O)c3c(c(O)c1C2=O)C[C@@](O)(C(=O)CO)C[C@@H]3O[C@H]1C[C@H](N)[C@H](O)[C@H](C)O1` [DOXORUBICIN], the IC50 came out at 18 nM in data set [8], 12 nM in [3] and 33 nM in data set [9].
